Most compounds without a hit are left out; they make up all but 3.5% or so of the library.
MrgX1 PAM = positive allosteric modulators of MrgX1, primary screen, HEK293 cells, Fluo-4 calcium flux; FDSS; hits give high values; B-score at 10 µM; 310,000 compounds, 0.63% hits; AID 588675, 2011;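 active means plate-corrected calcium response at least 3 library SD above typical, normal starting fluorescence, not activating the receptor alone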;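 further: compound read alongside a low EC10 to EC30 dose of BAM8-22 agonist; peak minus trough fluorescence over baseline measured at the second addition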
Target sequence (Q96LB2 whole entry, looked up): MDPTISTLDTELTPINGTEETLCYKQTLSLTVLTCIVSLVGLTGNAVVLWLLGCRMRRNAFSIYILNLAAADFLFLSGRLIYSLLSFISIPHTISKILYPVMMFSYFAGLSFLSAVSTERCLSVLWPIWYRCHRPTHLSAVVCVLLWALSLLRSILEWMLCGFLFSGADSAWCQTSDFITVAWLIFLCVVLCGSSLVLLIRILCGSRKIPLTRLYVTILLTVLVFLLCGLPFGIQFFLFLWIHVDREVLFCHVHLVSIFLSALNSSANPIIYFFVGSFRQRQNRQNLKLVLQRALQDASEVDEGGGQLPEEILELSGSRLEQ
MrgX1 ag = agonists of human MrgX1 receptor, primary screen, HEK293 cells, Fluo-4 calcium flux; Fluo-4 calcium fluorescence, agonist mode; hits give high values; Mas-related G-protein coupled receptor member X1 (Homo sapiens), Q96LB2; AID 588627, 2011; B-score at 10 µM; 310,000 compounds, 0.44% hits;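 active means calcium response B-score plate-corrected fluorescence ratio at least 3 library SD, with starting fluorescence B-score inside 5 SD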
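Material: MrgX1-expressing HEK293 cells; input: 15,000 cells per well; doses: test compound given as first of three sequential additions; schedule: overnight plating before 1 h dye loading; technique: Fluo-4 NW calcium-flux fluorescence, kinetic read; evaluation: baseline-normalised fluorescence change ratio, B-scored; control set: plate-wise positive and negative controls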
RGS4 pot = RGS4 potentiators or activators, primary screen, cell-based, HEK293 M3R inducible RGS4, calcium flux; B-score at 10 µM; AID 463111, 2010; 310,000 compounds, 0.92% hits; carbachol calcium flux Fluo4; hits give low values;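 active means B-score of the integrated calcium signal more than 4 SD below the library mean, with starting fluorescence not abnormally high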;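 further: negative B-score means reduced calcium response which marks RGS4 activation or potentiation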
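Test system: HEK293 cells with stable M3R and inducible RGS4; also added: carbachol at ECmax as muscarinic agonist stimulus; schedule: dye loading 30 min 37 °C, buffer rest 30 min RT; technique: kinetic calcium fluorescence imaging with Fluo4-AM dye, 2 µM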
RGS4 block = RGS4 inhibitors, primary screen, cell-based, HEK293 M3R inducible RGS4, calcium flux; 310,000 compounds, 0.45% hits; AID 463165, 2010; Fluo-4 calcium flux; hits give high values; triggered by carbachol at its EC20; B-score at 10 µM;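 active means B-score, a plate-corrected calcium signal, over three deviations above library mean, with baseline fluorescence within five deviations of library mean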;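 further: RGS4 expression induced by doxycycline in cells with stable M3 receptor; B-score is computed from the integrated fluorescence ratio over baseline after carbachol; higher B-score means a larger calcium signal and so more RGS4 inhibition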
MrgX1 antag = antagonists of human MrgX1 receptor, primary screen, HEK293 cells, Fluo-4 calcium flux; Mas-related G-protein coupled receptor member X1 (Homo sapiens), Q96LB2; BAM8-22 antagonism; hits give low values; B-score at 10 µM; 310,000 compounds, 1.3% hits; AID 588676, 2011;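 active means calcium-response B-score plate-corrected more than 3 library SD below zero, starting fluorescence within 5 deviations, no agonist response on first addition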;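 further: peak minus trough fluorescence over baseline after final BAM8-22 challenge near maximal dose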
* hit, by the source's call; i = inactive; . = not tested or not shown.

SMILES	MrgX1 PAM	MrgX1 ag	RGS4 pot	RGS4 block	MrgX1 antag
CCN1c2ccccc2NC2C1C(C(C)=O)C(=O)N2c1ccc(Cl)cc1 (configuration not stated)	i	i	i	i	-5.06*
CN(C)S(=O)(=O)c1cccc(NC(=O)COC(=O)c2cc3ccccc3oc2=O)c1	i	i	i	i	i
O=C(c1ccc([N+](=O)[O-])c(CS(=O)(=O)c2ccc(Cl)cc2)c1)N1CCCC1	i	i	i	i	i
CC(C)(C)C(=O)c1sc2nc(-c3cccs3)cc(C(F)(F)F)c2c1N	i	i	-9.68*	i	i
CCc1nc(N2CCN(C(=O)c3ccco3)CC2)c2c3c(sc2n1)CCCC3	i	i	i	i	i
O=c1c2ccc([N+](=O)[O-])cc2ncn1CCOc1cccc(Br)c1	i	i	i	i	i
CCOC(=O)C1=C(Cc2ccc(C)cc2)C(=O)c2ccccc2C1=O	i	86.1*	i	i	i
COCOc1ccc(-c2oc3c(C/C=C(\C)CCC=C(C)C)ccc(O)c3c(=O)c2OCOC)c(OCOC)c1	i	i	i	i	-6.9*
CCCN(CC(=O)Nc1ccccc1C)C(=O)c1ccc(C)c(S(=O)(=O)N2CCCCC2)c1	i	i	i	i	-5.45*
Cc1cccn2c(=O)c(/C=C(\C#N)C(N)=O)c(N3CCN(Cc4ccc5c(c4)OCO5)CC3)nc12	i	i	-8.46*	i	i
COc1cccc(/C=C/C(=O)c2cccc([N+](=O)[O-])c2)c1	i	37.9*	i	i	i
CC1=C(C#N)c2nc(N)c(C#N)c(C)c2/C1=C\c1ccc(C)cc1	i	i	i	i	-5.9*
O=C(Cc1cccc(C(F)(F)F)c1)NCc1cccc(Cl)c1	i	i	i	i	i
O=C(NCc1cc([N+](=O)[O-])ccc1O)c1cc(-c2ccncc2)nc2ccccc12	i	i	-9.08*	i	i
C[N+]1=C(/C=C/Nc2ccccc2Cl)C(C)(C)c2ccccc21	i	i	i	i	i
CCCCCCCN1N=C(C)C(C(=O)c2ccccc2)C1=O (configuration not stated)	i	i	i	i	i
N#C/C(=C/c1ccc(N2CCOCC2)o1)c1ccc(Br)cc1	i	38.6*	i	i	i
Nc1cc(C(=O)O)c(N)c2c1C(=O)c1ccccc1C2=O	i	i	i	i	-5.7*
Cc1noc(/C=C/c2ccccc2F)c1S(=O)(=O)N1CCC(C(=O)N2CCN(C)CC2)CC1	i	i	i	i	i
CCc1ccc2c(c1)c(N=NC1=NC(=O)CS1)c(O)n2CC	i	i	i	4.98*	i
C=CCSc1nc2ccccc2c(=O)n1Cc1ccccc1	i	i	i	i	i
CC(C)Oc1ccc(S(=O)(=O)N2CCOCC2)cc1NC(=O)c1cc([N+](=O)[O-])ccc1N1CCOCC1	i	i	i	i	i
C1=CN2CCC1C(c1ccccc1)C2 (configuration not stated)	i	i	-7.34*	i	i
Cc1cc(C(=O)CSc2n[nH]c(-c3ccccc3F)n2)c(C)n1Cc1cccs1	i	i	i	i	i
Cc1cc(O)c(C(C)C)cc1N=Nc1ccccc1C(=O)O	i	i	i	i	i
COc1ccc(-c2noc(CCC(=O)N3CCN(Cc4ccccc4)CC3)n2)cc1	i	i	i	i	-5.32*
CCn1c(SCc2ccccc2)nc2c1c(=O)[nH]c(=O)n2C	i	i	i	i	i

Assay outcomes from PubChem.
